High-throughput results from PubChem BioAssay.
Sampled rows, rich in hits. Any-hit rate of the full collection: about 1.4%.
TNAP inh noacc – human TNAP enzyme inhibitors, primary screen, biochemical, luminescent, no phosphate acceptor, uHTS. Alkaline phosphatase, tissue-nonspecific isozyme (Homo sapiens), P05186. purified TNAP, CDP-star luminescence, 30 min. inhibition, % at 20 µM. hit rate 0.26% among 200,000. AID 1012, 2008;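 active = tissue-nonspecific alkaline phosphatase inhibition above about 50% at 20 µM in the single-dose screen, limit read from the data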;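 note: 0% = DMSO negative control and 100% = EDTA positive control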
TNAP act hi DEA – TNAP activators at high phosphate acceptor level, primary screen, biochemical, luminescence, uHTS; Alkaline phosphatase, tissue-nonspecific isozyme (Homo sapiens), P05186; purified TNAP, CDP-star luminescence, 1 M DEA, 30 min; stronger effect = higher value; 0 = EDTA background, 1 = DMSO-only activity; activation factor at 20 µM; 200,000 tested, under 10 active; AID 1136, 2008;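 active = activation factor at least 2 at 20 µM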
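Control set: EDTA negative control, DMSO positive control / Assay system: human TNAP / Quantity: TNAP 1/800 final / Evaluation: TNAP activation factor scaled between EDTA and DMSO control wells / Measured by: luminescent substrate turnover signal / Compound dosing: one dose, 20 µM / Times: 30 min enzyme reaction at room temperature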
CHT block – inhibitors of human choline transporter CHT; High affinity choline transporter 1 (Homo sapiens), Q9GZV3; CHT-expressing cells, membrane potential dye, choline response; stronger effect = lower value; B-score at 10 µM; hit rate 0.86% among 310,000;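 active = B-score over 3 SD under the library average, and starting fluorescence ratio not unusually high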;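 note: choline stimulus applied at its EC90 after an EC20 pre-addition; B-score computed on integrated fluorescence ratio after choline addition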
TNAP inh hiacc – human TNAP enzyme inhibitors, primary screen, biochemical, luminescent, high phosphate acceptor level, uHTS; hit rate 0.03% among 200,000; inhibition, % at 20 µM; purified TNAP, CDP-star luminescence, 1 M DEA; AID 1135, 2008; Alkaline phosphatase, tissue-nonspecific isozyme (Homo sapiens), P05186;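 active = over 50% inhibition of tissue-nonspecific alkaline phosphatase at 20 µM in the single-dose screen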;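 note: plate controls were DMSO wells for no effect and EDTA-quenched wells as full inhibition for full effect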
CHT allo act – CHT positive allosteric modulators, primary screen, cell-based, membrane potential dye, choline EC20; High affinity choline transporter 1 (Homo sapiens), Q9GZV3; CHT-expressing cells; stronger effect = higher value; LV-AA mutant CHT in HEK293 cells; B-score at 10 µM; hit rate 0.49% among 310,000; AID 488977, 2010;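 active = initial fluorescence not abnormally high and integrated response B-score, plate-corrected, over 3 SD above library mean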
ABCB6 inh MLPCN – ABCB6 transporter inhibitors, primary screen, K562-ABCB6 cells, flow cytometry, MLPCN library; K562-ABCB6 porphyrin accumulation, 1 h; stronger effect = lower value; fluorescence ratio to DMSO, % at 10 µM; ATP-binding cassette sub-family B member 6 (Homo sapiens), Q9NP58; AID 602162, 2011; hit rate 0.19% among 360,000;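 active = fluorescence ratio to DMSO below 75%, the collection mean minus 3 SD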;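 note: signal is porphyrin accumulated inside mitochondria; 100% equals median channel fluorescence of DMSO control wells; lower ratio means ABCB6 inhibition with less porphyrin fluorescence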
Target sequence (Q9NP58 whole entry, looked up): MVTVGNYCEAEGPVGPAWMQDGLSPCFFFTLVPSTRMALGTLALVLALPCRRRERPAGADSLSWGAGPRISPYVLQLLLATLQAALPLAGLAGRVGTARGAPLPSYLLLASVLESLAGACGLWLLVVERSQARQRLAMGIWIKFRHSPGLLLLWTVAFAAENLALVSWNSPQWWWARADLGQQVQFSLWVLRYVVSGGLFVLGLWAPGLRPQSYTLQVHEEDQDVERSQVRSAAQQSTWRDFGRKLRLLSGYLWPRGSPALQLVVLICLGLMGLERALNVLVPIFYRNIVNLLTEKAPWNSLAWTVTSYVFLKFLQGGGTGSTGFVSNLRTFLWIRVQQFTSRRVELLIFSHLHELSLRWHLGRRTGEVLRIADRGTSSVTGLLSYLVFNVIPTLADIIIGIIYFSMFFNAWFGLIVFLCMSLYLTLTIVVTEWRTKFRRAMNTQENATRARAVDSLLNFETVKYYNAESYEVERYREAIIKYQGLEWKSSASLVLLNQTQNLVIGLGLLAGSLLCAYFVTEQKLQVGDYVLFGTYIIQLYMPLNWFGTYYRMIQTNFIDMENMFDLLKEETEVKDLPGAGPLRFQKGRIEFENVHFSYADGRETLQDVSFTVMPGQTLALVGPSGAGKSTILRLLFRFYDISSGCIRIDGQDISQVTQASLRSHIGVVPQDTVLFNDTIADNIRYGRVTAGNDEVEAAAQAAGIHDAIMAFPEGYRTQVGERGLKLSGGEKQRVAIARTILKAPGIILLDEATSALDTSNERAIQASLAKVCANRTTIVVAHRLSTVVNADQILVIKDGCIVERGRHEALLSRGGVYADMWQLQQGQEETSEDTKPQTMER
An asterisk follows results filed as active; i = inactive; / = not tested or not shown.

SMILES	TNAP inh noacc	TNAP act hi DEA	CHT block	TNAP inh hiacc	CHT allo act	ABCB6 inh MLPCN
CC(C)(C)n1nnnc1C(c1cccc(C#N)c1)N1CCCCCC1 (configuration not stated)	-7.2	1	i	-3.2	i	100.0
CCC(O)CNc1nc(SC)nc2sc3c(c12)CCN(C)C3 (configuration not stated)	-6.9	1	i	-1.3	7.08*	116.0
O=C(COC(=O)c1ccc(Cl)c(S(=O)(=O)N2CCCCC2)c1)NCC1CCCO1 (configuration not stated)	-15.1	1	i	-1.7	i	97.0
CC(N)(C(=O)O)c1cccc(OCc2cccc(Cl)c2)c1 (configuration not stated)	/	/	i	/	i	91.0
CCOC(=O)c1cc(-c2ccccc2)n[nH]1	/	/	i	/	i	102.0
c1ccc(CNc2c3c(nc4ncnn24)CCCC3)nc1	-128.1	1	i	0.9	i	95.0
Cc1ccc(S(=O)(=O)N2CCN(C(=O)C3CCN(c4ncnc5sc(C)c(C)c45)CC3)CC2)c(C)c1	/	/	/	/	/	64.0*
Cc1nn(C(=O)c2ccccc2)c2c1C(=O)CC(C)(C)C2	55.6*	1	i	0.6	i	103.0
CCCCNc1nc2c(c(=O)n(C)c(=O)n2C)n1CCC	/	/	i	/	i	97.0
O=C(c1n[nH]c2ccccc12)N1CCCCC1	82.4*	1	i	0.3	i	100.0
CCOC(=O)N1CCN(C(=O)Cn2nc(C)n3nc(-c4ccccc4)cc3c2=O)CC1	/	/	i	/	i	98.0
CCOc1ccc(OCCNC(=O)C(NC(=O)c2c(F)cccc2F)C(C)C)cc1 (configuration not stated)	/	/	/	/	/	96.0
COc1ccccc1-n1c(=O)c(C#N)c(-c2ccc([N+](=O)[O-])cc2)c2cc(C(=O)c3cc(F)ccc3O)cnc21	-9.3	1	i	1.3	i	102.0
CSc1nc(SCC(N)=O)c2c3c(sc2n1)CN(C)CC3	-14.7	1	i	-2.1	6.26*	106.0
Cc1cc(C(=O)COc2cc(F)ccc2[N+](=O)[O-])c(C)n1CC1CCCO1 (configuration not stated)	/	/	/	/	/	100.0
C=C[C@@]1(C)CC(=O)[C@]2(O)[C@@]3(C)[C@@H](O)CCC(C)(C)[C@@H]3[C@H](O)[C@H](OC(C)=O)[C@@]2(C)O1	/	/	-6.42*	/	i	93.0
COc1cc(CCC(=O)OCC(=O)Nc2cc(S(=O)(=O)N3CCOCC3)ccc2Cl)cc(OC)c1OC	/	/	/	/	/	89.0
CC1CCCN(CCOCCOc2ccc(Br)cc2Cl)C1 (configuration not stated)	0.5	1	i	-1.8	i	89.0
Cc1cc(=O)[nH]c(SCC(=O)Nc2cccc(S(=O)(=O)N3CCOCC3)c2)n1	/	/	/	/	/	93.0
COc1ccc(CNC(=S)Nc2ccc3nc(N4CCOCC4)cc(C)c3c2)cc1	-11.9	1	i	-0.6	i	105.0
COc1ccc(Cl)cc1NC(=O)CN1CCC(n2nnc3cc(C)ccc32)CC1	i	2.7*	i	-173.4	i	92.0
COc1ccc(CCNC(=O)COc2ncnc3cc([N+](=O)[O-])ccc23)cc1	-5.6	1	i	-1.0	i	102.0
CC(C)(C)c1nc2ccccc2c2nnc(SCC(=O)Nc3nc4ccccc4s3)n12	4.1	0.5	i	51.5*	i	96.0
CCn1c(SCC(=O)Nc2sc3c(c2C#N)CCCC3)nnc1-c1ccco1	34.6	0.5	i	52.6*	i	97.0
CCCc1nn(C(=O)c2ccccc2)c2c1C(=O)CC(C)(C)C2	51.5*	1	i	-1.2	i	95.0
SMILES	TNAP inh noacc	TNAP act hi DEA	CHT block	TNAP inh hiacc	CHT allo act	ABCB6 inh MLPCN
NC(=O)c1cc(S(=O)(=O)N2CCN(c3ccc([N+](=O)[O-])cc3)CC2)cs1	/	/	i	/	i	96.0
CCOc1ccc2[nH]c(C)cc(=O)c2c1	-4.0	0.9	i	6.4	i	91.0
NC(=O)NC(=O)COC(=O)/C=C/c1cccs1	/	/	i	/	i	96.0
CN1CCN(CCCNC(=O)c2cn(C3CCCCC3)c(=O)c3c2c2ccccc2n3C)CC1	-10.5	1	-5*	-1.6	i	90.0
c1ccc(COc2ccc(-c3sc(Nc4ccccc4)n[n+]3-c3ccccc3)cc2)cc1	/	/	i	/	7.99*	/
O=C(c1cc(Br)ccc1O)N1CCN(S(=O)(=O)Cc2ccccc2)CC1	/	/	/	/	/	96.0
COc1cccc(/C=N/NC(=O)c2ccc(CN3c4cccc5cccc(c45)S3(=O)=O)cc2)c1	-14.0	1	i	2.5	i	101.0
CCN(C)C1CN(Cc2cn(CCCC(=O)OC)nn2)S(=O)(=O)C1 (configuration not stated)	/	/	/	/	/	96.0
CC1CCCN(C(=O)COC(=O)c2n[nH]c3ccccc23)C1 (configuration not stated)	59.5*	1	i	-0.7	i	91.0
CCOC(=O)c1cc(-c2cccc([N+](=O)[O-])c2)n[nH]1	61.6*	1	i	-1.8	i	94.0
Cc1ccc(CS(=O)(=O)CC(C)(O)c2ccccc2)cc1 (configuration not stated)	/	/	i	/	i	94.0
O=C(Nc1ccncc1)Nc1ccncc1	-6.4	1	i	-0.6	10.1*	103.0
Clc1ccccc1-c1nc(-c2ccccc2)n[nH]1	90.8*	1	i	3.4	i	99.0
CSc1n[nH]c(NC(C)=O)n1	50.1*	1	i	3.5	i	106.0
O=C(CSc1ncn[nH]1)Nc1nc(-c2ccccc2)ns1	76.2*	1	i	-3.4	i	101.0
Cc1cc(NC(=O)COC(=O)c2n[nH]c3ccccc23)no1	52.0*	1	i	-3.7	i	92.0
CCCSc1n[nH]c(NC(C)=O)n1	95.6*	1	i	-1.1	i	100.0
Cc1ccc(CNC(=O)CCS(=O)(=O)c2ccc(Br)s2)cc1	-5.7	1	i	-4.5	i	92.0
COc1cc(/C=C/C(=O)c2ccc(C)c([N+](=O)[O-])c2)cc(OC)c1O	49.7	0.4	i	59.0*	i	100.0
CCC(C)(C)C1CCc2c(sc(NC(=O)c3ccccc3C(=O)O)c2C#N)C1 (configuration not stated)	/	/	-7.71*	/	i	96.0
CC(O)CNCc1ccccc1C(F)(F)F (configuration not stated)	-3.5	1	i	-3.1	i	97.0
CCn1c(SCC(N)=O)nc2sc3c(c2c1=O)CCN(C)C3	/	/	i	/	7.91*	97.0
CSc1ccccc1NC(=O)c1ccccc1C	-1.9	1	i	4.5	i	96.0
CC(=O)Nc1cccc(/C(C)=N/NC(=O)c2cccc(S(=O)(=O)N3CCCC3)c2)c1	/	/	/	/	/	72.0*
